Test results from ChEMBL document CHEMBL3272107, “Design of potent antagonists of the vasopressor response to arginine-vasopressin” (J Med Chem, 1978).
*1 amine or outer side, *2 acyl side, *3 side chain or, on linkers, in order; H or OH if unused. Where a SMILES comes first, the peptide text is derived from it. Bridges are numbered along the chain shown (N, C = ends). X1 = CC(C)(CC(=O)[*:1])S[*:2]

How the values were obtained:
[1] = tested on: Rattus norvegicus; assay: Antidiuretic activity in iv dosed rat; assay type: functional, Urine
Procedure, shortened: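 Rats under ethanol anesthesia, analogue given intravenously; antidiuretic response measured by previously described method.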

[2] = tested on: Rattus norvegicus; assay: Vasopressor activity in iv dosed phenoxybenzamine treated rat; assay type: functional
Procedure, shortened: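 Rats pretreated with phenoxybenzamine, under urethane anesthesia, analogue given intravenously; vasopressor (blood pressure) response measured, antagonism expressed as pA2 by Schild method, pA2 calculated per assay group and reported as mean ± SE with number of assays.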

[3] = tested on: Rattus norvegicus; assay: Antivasopressor activity in iv dosed phenoxybenzamine treated rat assessed as inhibition of arginine-vasopressin-induced effect; assay type: functional, organism-based; settings: read-out: pA2 (converted)
Procedure, shortened: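 Rats pretreated with phenoxybenzamine and anaesthetised with urethane; pressor response to arginine-vasopressin recorded with and without intravenous analogue. pA2 derived by the Schild method, one pA2 calculated per assay group, reported as mean ± SE across groups, number of assays stated.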

Row | Compound | Activity [1] [U/mg] | Activity [2] [U/mg] | Kb [3] [nM]
1 | COc1ccc(C[C@@H]2NC(=O)[C@@H](N)CSSC[C@@H](C(=O)N3CCC[C@H]3C(=O)N[C@@H](CCCNC(=N)N)C(=O)NCC(N)=O)NC(=O)[C@H](CC(N)=O)NC(=O)[C@H](CCC(N)=O)NC(=O)[C@H](Cc3ccccc3)NC2=O)cc1 | 386 | 9.7 | 
2 | COc1ccc(C[C@@H]2NC(=O)[C@@H](N)CSSC[C@@H](C(=O)N3CCC[C@H]3C(=O)N[C@@H](CCCCN)C(=O)NCC(N)=O)NC(=O)[C@H](CC(N)=O)NC(=O)[C@H](CCC(N)=O)NC(=O)[C@H](Cc3ccccc3)NC2=O)cc1 | 79 | 2.4 | 
3 | CC[C@H](C)[C@@H]1NC(=O)[C@H](Cc2ccc(OC)cc2)NC(=O)[C@@H](N)CSSC[C@@H](C(=O)N2CCC[C@H]2C(=O)N[C@@H](CC(C)C)C(=O)NCC(N)=O)NC(=O)[C@H](CC(N)=O)NC(=O)[C@H](CCC(N)=O)NC1=O | 0.01 |  | 
4 | COc1ccc(C[C@@H]2NC(=O)CC(C)(C)SSC[C@@H](C(=O)N3CCC[C@H]3C(=O)N[C@@H](CCCN=C(N)N)C(=O)NCC(N)=O)NC(=O)[C@H](CC(N)=O)NC(=O)[C@H](CCC(N)=O)NC(=O)[C@H](Cc3ccccc3)NC2=O)cc1 (Y(Me)FQNCPRG-NH2; linker N-5 via X1) | 3.5 |  | 11
5 | CC1(C)CC(=O)N[C@@H](Cc2ccc(O)cc2)C(=O)N[C@@H](Cc2ccccc2)C(=O)N[C@@H](CCC(N)=O)C(=O)N[C@@H](CC(N)=O)C(=O)N[C@H](C(=O)N2CCC[C@H]2C(=O)N[C@@H](CCCNC(=N)N)C(=O)NCC(N)=O)CSS1 (YFQNCPRG-NH2; linker N-5 via X1) | 42 |  | 
6 | CC[C@H](C)[C@@H]1NC(=O)[C@H](Cc2ccc(O)cc2)NC(=O)CCSSC[C@@H](C(=O)N2CCC[C@H]2C(=O)N[C@@H](CC(C)C)C(=O)NCC(N)=O)NC(=O)[C@H](CC(N)=O)NC(=O)[C@H](CCC(N)=O)NC1=O [DEMOXYTOCIN] | 19 | 1.44 | 
7 | N=C(N)NCCC[C@@H](NC(=O)[C@@H]1CCCN1C(=O)[C@@H]1CSSCCC(=O)N[C@@H](Cc2ccc(O)cc2)C(=O)N[C@@H](Cc2ccccc2)C(=O)N[C@@H](CCC(N)=O)C(=O)N[C@@H](CC(N)=O)C(=O)N1)C(=O)NCC(N)=O [DESMOPRESSIN] |  | 346 | 
8 | NCCCC[C@H](NC(=O)[C@@H]1CCCN1C(=O)[C@@H]1CSSC[C@H](N)C(=O)N[C@@H](Cc2ccc(O)cc2)C(=O)N[C@@H](Cc2ccccc2)C(=O)N[C@@H](CCC(N)=O)C(=O)N[C@@H](CC(N)=O)C(=O)N1)C(=O)NCC(N)=O [LYPRESSIN] | 212 | 285 | 
9 | CC[C@H](C)[C@@H]1NC(=O)[C@H](Cc2ccc(O)cc2)NC(=O)[C@@H](N)CSSC[C@@H](C(=O)N2CCC[C@H]2C(=O)N[C@@H](CC(C)C)C(=O)NCC(N)=O)NC(=O)[C@H](CC(N)=O)NC(=O)[C@H](CCC(N)=O)NC1=O [OXYTOCIN] | 4 |  | 
10 | N=C(N)NCCC[C@H](NC(=O)[C@@H]1CCCN1C(=O)[C@@H]1CSSC[C@H](N)C(=O)N[C@@H](Cc2ccc(O)cc2)C(=O)N[C@@H](Cc2ccccc2)C(=O)N[C@@H](CCC(N)=O)C(=O)N[C@@H](CC(N)=O)C(=O)N1)C(=O)NCC(N)=O [VASOPRESSIN] | 323 |  | 
